Test results from publication PMC12217639 (Scientific Reports, 2025).
Peptide text beside a SMILES is read from it.

Experiments:
Assay type in all cases: cell-based, human
[1] = test system: PDO-S (ICC patient-derived organoid); experiment: Drug sensitivity experiment of organoids; settings: by IC50, 24 h, CellTiter-Glo
[2] = test system: PDO-K (ICC patient-derived organoid); experiment: Drug sensitivity experiment of organoids; settings: by IC50, 24 h, CellTiter-Glo; for overall sensitivity of the three PDOs: overall across PDO-K, PDO-S and PDO-L
[3] = test system: PDO-L (ICC patient-derived organoid); experiment: Drug sensitivity experiment of organoids; settings: by IC50, 24 h, CellTiter-Glo
[4] = test system: HIBEpiC cells; experiment: Membrane potential; settings: 1 x 10^5 cells/mL, peptide 2.5, 5, 10, 20 µM, 1 h
How it was run: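 A cell suspension at 1 × 10^5 cells/mL was incubated 1 h with peptide at 0 (control), 2.5, 5, 10 or 20 µM. The mixture was then loaded into a folded capillary cell, and zeta potential was read on a NanoZetasizer.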

SMILES | rank of therapeutic effect among the drugs, PDO-S [1] | overall sensitivity of the three PDOs [2] | rank of therapeutic effect among the drugs, PDO-L [3] | change of zeta potential of normal cells after peptide treatment [4] | rank of therapeutic effect among the drugs, PDO-K [2]
Nc1ccn([C@@H]2O[C@H](CO)[C@@H](O)C2(F)F)c(=O)n1 [Gemcitabine] | most effective |  |  |  | 
CNC(=O)c1cc(Oc2ccc(NC(=O)Nc3ccc(Cl)c(C(F)(F)F)c3)cc2)ccn1 [Sorafenib, reference compound] |  | lowest sensitivity |  |  | 
CC(C)C[C@H](NC(=O)[C@H](CC(C)C)NC(=O)[C@H](CCCCN)NC(=O)[C@H](CCCCN)NC(=O)[C@H](CC(C)C)NC(=O)[C@H](CC(C)C)NC(=O)[C@H](CCCCN)NC(=O)[C@H](CCCCN)NC(=O)[C@H](CC(C)C)NC(=O)[C@H](CC(C)C)NC(=O)[C@H](CCCCN)NC(=O)[C@H](CCCCN)NC(=O)[C@H](CC(C)C)NC(=O)[C@@H](N)CC(C)C)C(N)=O [KL-8] (H-LLKKLLKKLLKKLL-NH2) |  | highest sensitivity | best therapeutic effect | no statistically significant changes | best therapeutic effect
